According to ChEMBL document CHEMBL1144441, “Identification of a novel cardenolide (2''-oxovoruscharin) from Calotropis procera and the hemisynthesis of novel derivatives displaying potent in vitro antitumor activities and high in vivo tolerance: structure-activity relationship analyses” (J Med Chem, 2005):

What was measured:
U373 MG = assay: Concentration required for 50% growth inhibition of human U373 cancer cell lines after 3 days of culture; format: functional, cell-based, U-373MG ATCC; settings: 72 h
Procedure, shortened: (§1)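 MTT overall-growth assay on the five lines. Cells were plated for 24 h at 10 000–40 000 cells/mL, depending on cell type. Nine concentrations from 10^-9 to 10^-5 M in semilog steps were applied for 72 h. Formazan was read at 570 nm against a 630 nm reference, in sextuplicate. IC50 = concentration reducing overall growth by 50% versus untreated control.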

HCT-15 = assay: Concentration required for 50% growth inhibition of human HCT-15 cancer cell lines after 3 days of culture; format: functional, cell-based; settings: HCT-15, 72 h; procedure, shortened: as §1
Mus musculus = assay: Maximum tolerated dose after intraperitoneal administration in mouse (period of 28 days); format: functional
Procedure, shortened: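 Healthy, non-tumour-bearing B6D2F1 mice given one acute intraperitoneal dose, three mice per dose group, doses 5, 10, 20, 40, 80, 120 and 160 mg/kg. Survival and body weight followed for 28 days after injection. MTD is the highest single dose causing no deaths over the period.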

[1] = Concentration required for 50% growth inhibition of human Hs 683 cancer cell lines after 3 days of culture; format: functional, cell-based; settings: 72 h; procedure, shortened: as §1
A549 = assay: Concentration required for 50% growth inhibition of human A549 cancer cell lines after 3 days of culture; format: functional, cell-based; settings: A549, 72 h; procedure, shortened: as §1
LoVo = assay: Concentration required for 50% growth inhibition of human LoVo cancer cell lines after 3 days of culture; format: functional, cell-based; settings: 72 h; procedure, shortened: as §1

Row | SMILES | IC50 (U373 MG) | IC50 (HCT-15) | MTD (Mus musculus) | IC50 [1] | IC50 (A549) | IC50 (LoVo)
1 | COC(=O)OC[C@]12C[C@H]3OC4(O)[C@@H](O[C@H](C)C[C@@]45N=C(N)CS5)O[C@@H]3C[C@@H]1CC[C@@H]1[C@@H]2CC[C@]2(C)[C@@H](C3=CC(=O)OC3)CC[C@]12CO (stereo partly specified) | 320 nM | 442 nM | >40 mg/kg | 49 nM | 42 nM | 245 nM
2 | Cc1ccc(S(=O)(=O)OC[C@]23C[C@H]4OC5(O)[C@@H](O[C@H](C)C[C@@]56NC(=O)CS6)O[C@@H]4C[C@@H]2CC[C@@H]2[C@@H]3CC[C@]3(C)[C@@H](C4=CC(=O)OC4)CC[C@]23CO)cc1 (stereo partly specified) | 326 nM | 382 nM | – | 45 nM | 48 nM | 89 nM
3 | C[C@@H]1C[C@@]2(NCCS2)C2(O)O[C@@H]3C[C@@]4(CO)[C@@H](CC[C@@H]5[C@@H]4CC[C@]4(C)[C@@H](C6=CC(=O)OC6)CC[C@]54CO)C[C@H]3O[C@@H]2O1 (stereo partly specified) | 31 nM | 21 nM | 5 mg/kg | 3 nM | 4 nM | 13 nM
4 | C[C@@H]1C[C@@]2(NC(=O)CS2)C2(O)O[C@@H]3C[C@@]4(COC(=O)c5ccccc5)[C@@H](CC[C@@H]5[C@@H]4CC[C@]4(C)[C@@H](C6=CC(=O)OC6)CC[C@]54CO)C[C@H]3O[C@@H]2O1 (stereo partly specified) | 4170 nM | 3620 nM | >40 mg/kg | 778 nM | 625 nM | 2370 nM
5 | C[C@@H]1C[C@@]2(N=C(N)CS2)C2(O)O[C@@H]3C[C@@]4(COC(=O)CCc5ccccc5)[C@@H](CC[C@@H]5[C@@H]4CC[C@]4(C)[C@@H](C6=CC(=O)OC6)CC[C@]54CO)C[C@H]3O[C@@H]2O1 (stereo partly specified) | > 10000 nM | > 10000 nM | >40 mg/kg | > 10000 nM | 4730 nM | 4840 nM
6 | C[C@@H]1C[C@@]2(N[C@H](CC(O)c3ccccc3)CS2)C2(O)O[C@@H]3C[C@@]4(CO)[C@@H](CC[C@@H]5[C@@H]4CC[C@]4(C)[C@@H](C6=CC(=O)OC6)CC[C@]54CO)C[C@H]3O[C@@H]2O1 (stereo partly specified) | 28 nM | 31 nM | – | 3 nM | 2 nM | 19 nM
7 | C[C@@H]1C[C@@]2(N[C@H](CC(=O)c3ccccc3)CS2)C2(O)O[C@@H]3C[C@@]4(C=O)[C@@H](CC[C@@H]5[C@@H]4CC[C@]4(C)[C@@H](C6=CC(=O)OC6)CC[C@]54CO)C[C@H]3O[C@@H]2O1 (stereo partly specified) | 41 nM | 49 nM | 10 mg/kg | 7 nM | 4 nM | 33 nM
8 | CC(O)CCC(=O)OC[C@]12C[C@H]3OC4(O)[C@@H](O[C@H](C)C[C@@]45NC(=O)CS5)O[C@@H]3C[C@@H]1CC[C@@H]1[C@@H]2CC[C@]2(C)[C@@H](C3=CC(=O)OC3)CC[C@]12CO (stereo partly specified) | 1190 nM | 1500 nM | >40 mg/kg | 370 nM | 414 nM | 1560 nM
9 | C[C@@H]1C[C@@]2(NC(=O)CS2)C2(O[Si](C)(C)C)O[C@@H]3C[C@@]4(CO[Si](C)(C)C)[C@@H](CC[C@@H]5[C@@H]4CC[C@]4(C)[C@@H](C6=CC(=O)OC6)CC[C@]54CO[Si](C)(C)C)C[C@H]3O[C@@H]2O1 (stereo partly specified) | 3720 nM | 2690 nM | – | 525 nM | 657 nM | 931 nM
10 | C[C@@H]1C[C@@]2(NC(=O)CS2)C2(O)O[C@@H]3C[C@@]4(COS(C)(=O)=O)[C@@H](CC[C@@H]5[C@@H]4CC[C@]4(C)[C@@H](C6=CC(=O)OC6)CC[C@]54CO)C[C@H]3O[C@@H]2O1 (stereo partly specified) | 7310 nM | > 10000 nM | – | 3420 nM | 3650 nM | 8390 nM
